Test results published in ChEMBL document CHEMBL4138126, “Synthesis, antiproliferative, anti-tubulin activity, and docking study of new 1,2,4-triazoles as potential combretastatin analogues” (Eur J Med Chem, 2017).

How the values were obtained:
[1] = system: MOLT-4; assay: Growth inhibition of human MOLT4 cells assessed as cell growth at 10 uM after 48 hrs by sulforhodamine B assay; assay type: functional; conditions: MOLT-4, 48 h, read-out: Activity
Procedure, shortened: (§1)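 NCI 60-cell-line panel screen (nine cancer types). Compounds added at single concentration 10^-5 M, cultures incubated 48 h; growth inhibition percentages reported.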

[2] = system: NCI-H522; assay: Growth inhibition of human NCI-H522 cells assessed as cell growth at 10 uM after 48 hrs by sulforhodamine B assay; assay type: functional; conditions: NCI-H522, 48 h, read-out: Activity; procedure, shortened: as §1
[3] = system: A498; assay: Growth inhibition of human A498 cells assessed as cell growth at 10 uM after 48 hrs by sulforhodamine B assay; assay type: functional; conditions: A498, 48 h, read-out: Activity; procedure, shortened: as §1
[4] = system: M14; assay: Growth inhibition of human M14 cells assessed as cell growth at 10 uM after 48 hrs by sulforhodamine B assay; assay type: functional; conditions: M14, 48 h, read-out: Activity; procedure, shortened: as §1
[5] = system: CCRF-CEM; assay: Growth inhibition of human CCRF-CEM cells assessed as cell growth at 10 uM after 48 hrs by sulforhodamine B assay; assay type: functional; conditions: read-out: Activity; procedure, shortened: as §1
[6] = system: NCI-H460; assay: Growth inhibition of human NCI-H460 cells assessed as cell growth at 10 uM after 48 hrs by sulforhodamine B assay; assay type: functional; conditions: NCI-H460, 48 h, read-out: Activity; procedure, shortened: as §1
[7] = system: LOX IMVI; assay: Growth inhibition of human LOXIMVI cells assessed as cell growth at 10 uM after 48 hrs by sulforhodamine B assay; assay type: functional; conditions: read-out: Activity; procedure, shortened: as §1
[8] = system: OVCAR-8; assay: Growth inhibition of human OVCAR8 cells assessed as cell growth at 10 uM after 48 hrs by sulforhodamine B assay; assay type: functional; conditions: OVCAR-8, 48 h, read-out: Activity; procedure, shortened: as §1
[9] = system: HCT-15; assay: Growth inhibition of human HCT15 cells assessed as cell growth at 10 uM after 48 hrs by sulforhodamine B assay; assay type: functional; conditions: HCT-15, 48 h, read-out: Activity; procedure, shortened: as §1
[10] = system: HT-29; assay: Growth inhibition of human HT-29 cells assessed as cell growth at 10 uM after 48 hrs by sulforhodamine B assay; assay type: functional; conditions: HT-29, 48 h, read-out: Activity; procedure, shortened: as §1
[11] = system: IGROV-1; assay: Growth inhibition of human IGROV1 cells assessed as cell growth at 10 uM after 48 hrs by sulforhodamine B assay; assay type: functional; conditions: IGROV-1, 48 h, read-out: Activity; procedure, shortened: as §1
[12] = system: HOP-62; assay: Growth inhibition of human HOP62 cells assessed as cell growth at 10 uM after 48 hrs by sulforhodamine B assay; assay type: functional; conditions: HOP-62, 48 h, read-out: Activity; procedure, shortened: as §1
[13] = system: SK-MEL-2; assay: Growth inhibition of human SK-MEL-2 cells assessed as cell growth at 10 uM after 48 hrs by sulforhodamine B assay; assay type: functional; conditions: SK-MEL-2, 48 h, read-out: Activity; procedure, shortened: as §1
[14] = system: T47D; assay: Growth inhibition of human T47D cells assessed as cell growth at 10 uM after 48 hrs by sulforhodamine B assay; assay type: functional; conditions: read-out: Activity
Procedure, shortened: (§2)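 NCI 60-cell-line panel from nine tumour types (leukaemia, lung, colon, CNS, melanoma, ovarian, renal, prostate, breast). Each compound was added at one single concentration, and cultures were incubated for 48 h. Results are reported as percent growth inhibition.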

[15] = system: HepG2; assay: Cytotoxicity in human HepG2 cells assessed as reduction in cell viability incubated for 48 hrs by MTT assay; assay type: functional, cell-based; conditions: HepG2, 48 h
Procedure, shortened: (§3)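 HepG2 and HL60 (ATCC) grown in DMEM with 10% FBS, 2 mM L-glutamine, penicillin/streptomycin, amphotericin B at 37 °C, 5% CO2. Samples dissolved in DMSO, diluted thousandfold in assay. Cells seeded in serum-free medium, treated with serial concentrations 48 h; MTT 4 h, formazan dissolved in acidified isopropanol, A570. Triplicates averaged; viability relative to untreated/vehicle control.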

[16] = system: OVCAR-5; assay: Growth inhibition of human OVCAR5 cells assessed as cell growth at 10 uM after 48 hrs by sulforhodamine B assay; assay type: functional; conditions: OVCAR-5, 48 h, read-out: Activity; procedure, shortened: as §1
[17] = system: NCI-H23; assay: Growth inhibition of human NCI-H23 cells assessed as cell growth at 10 uM after 48 hrs by sulforhodamine B assay; assay type: functional; conditions: NCI-H23, 48 h, read-out: Activity; procedure, shortened: as §1
[18] = system: NCI/ADR-RES; assay: Growth inhibition of human NCI-ADR-RES cells assessed as cell growth at 10 uM after 48 hrs by sulforhodamine B assay; assay type: functional; conditions: read-out: Activity; procedure, shortened: as §1
[19] = system: EKVX; assay: Growth inhibition of human EKVX cells assessed as cell growth at 10 uM after 48 hrs by sulforhodamine B assay; assay type: functional; conditions: read-out: Activity; procedure, shortened: as §1
[20] = system: KM12; assay: Growth inhibition of human KM12 cells assessed as cell growth at 10 uM after 48 hrs by sulforhodamine B assay; assay type: functional; conditions: KM12, 48 h, read-out: Activity; procedure, shortened: as §1
[21] = system: SR; assay: Growth inhibition of human SR cells assessed as cell growth at 10 uM after 48 hrs by sulforhodamine B assay; assay type: functional; conditions: read-out: Activity; procedure, shortened: as §2
[22] = system: HCT-116; assay: Growth inhibition of human HCT116 cells assessed as cell growth at 10 uM after 48 hrs by sulforhodamine B assay; assay type: functional; conditions: HCT-116, 48 h, read-out: Activity; procedure, shortened: as §1
[23] = system: SK-OV-3; assay: Growth inhibition of human SKOV3 cells assessed as cell growth at 10 uM after 48 hrs by sulforhodamine B assay; assay type: functional; conditions: SK-OV-3, 48 h, read-out: Activity; procedure, shortened: as §1
[24] = system: NCI-H226; assay: Growth inhibition of human NCI-H226 cells assessed as cell growth at 10 uM after 48 hrs by sulforhodamine B assay; assay type: functional; conditions: NCI-H226, 48 h, read-out: Activity; procedure, shortened: as §1
[25] = system: HL-60(TB); assay: Growth inhibition of human HL-60(TB) cells assessed as cell growth at 10 uM after 48 hrs by sulforhodamine B assay; assay type: functional; conditions: HL-60, 48 h, read-out: Activity
Procedure, shortened: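 Screened by the NCI in its 60-cell-line panel covering nine cancer types, including leukemia. Compounds were added at a single concentration, and the cultures were incubated for 48 h. Results are reported as percent growth inhibition.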

[26] = system: HL-60; assay: Cytotoxicity in human HL60 cells assessed as reduction in cell viability incubated for 48 hrs by MTT assay; assay type: functional, cell-based; conditions: HL-60, 48 h; procedure, shortened: as §3
[27] = system: BT-549; assay: Growth inhibition of human BT549 cells assessed as cell growth at 10 uM after 48 hrs by sulforhodamine B assay; assay type: functional; conditions: BT-549, 48 h, read-out: Activity; procedure, shortened: as §1
[28] = system: HOP-92; assay: Growth inhibition of human HOP92 cells assessed as cell growth at 10 uM after 48 hrs by sulforhodamine B assay; assay type: functional; conditions: HOP-92, 48 h, read-out: Activity; procedure, shortened: as §1
[29] = system: NCI-H322M; assay: Growth inhibition of human NCI-H322M cells assessed as cell growth at 10 uM after 48 hrs by sulforhodamine B assay; assay type: functional; conditions: read-out: Activity; procedure, shortened: as §1
[30] = system: Hs-578T; assay: Growth inhibition of human Hs 578T cells assessed as cell growth at 10 uM after 48 hrs by sulforhodamine B assay; assay type: functional; conditions: read-out: Activity; procedure, shortened: as §1
[31] = system: MCF7; assay: Growth inhibition of human MCF7 cells assessed as cell growth at 10 uM after 48 hrs by sulforhodamine B assay; assay type: functional; conditions: MCF7, 48 h, read-out: Activity; procedure, shortened: as §1
[32] = system: DU-145; assay: Growth inhibition of human DU145 cells assessed as cell growth at 10 uM after 48 hrs by sulforhodamine B assay; assay type: functional; conditions: DU-145, 48 h, read-out: Activity; procedure, shortened: as §1

Compound | growth at 10 µM [1] | growth at 10 µM [2] | growth at 10 µM [3] | growth at 10 µM [4] | growth at 10 µM [5] | growth at 10 µM [6] | growth at 10 µM [7] | growth at 10 µM [8] | growth at 10 µM [9] | growth at 10 µM [10] | growth at 10 µM [11] | growth at 10 µM [12] | growth at 10 µM [13] | growth at 10 µM [14] | growth at 10 µM [16] | growth at 10 µM [17] | growth at 10 µM [18] | growth at 10 µM [19] | growth at 10 µM [20] | growth at 10 µM [21] | also measured
COc1cccc(-n2nc(C(=O)NCc3ccccc3C)nc2-c2cc(OC)c(OC)c(OC)c2)c1 | 80% | 60.8% | 95.9% | 86.7% | 104% | 96.4% | 78.7% | 87.3% | 74.3% | 80.2% | 72% | 71% | 78.1% | 56.4% | 111% | 84% | 63.1% | 73.3% | 82% | 65.8% | IC50 [15]: 3850 nM; growth at 10 µM [22]: 85.2%; growth at 10 µM [23]: 87.7%; growth at 10 µM [24]: 87.9%; growth at 10 µM [25]: 89%; IC50 [26]: 89400 nM; growth at 10 µM [27]: 86.2%; growth at 10 µM [28]: 81.8%; growth at 10 µM [29]: 87.5%; growth at 10 µM [30]: 77.6%; growth at 10 µM [31]: 82.1%; growth at 10 µM [32]: 94.2%
CCOc1ccc(-n2nc(C(=O)NCc3ccccc3OC)nc2-c2cc(OC)c(OC)c(OC)c2)cc1 | 0.38% | 35.7% | 30% | 42.1% | 39.7% | 30.5% | 36.3% | 43.7% | 29% | 40.6% | 43.7% | 62.2% | 41.5% | 17% | 74.2% | 60.8% | 27.8% | 41.3% | 33.8% | 35.9% | IC50 [15]: 620 nM; growth at 10 µM [22]: 25.3%; growth at 10 µM [23]: 67.1%; growth at 10 µM [24]: 62.5%; growth at 10 µM [25]: 19.1%; IC50 [26]: 600 nM; growth at 10 µM [27]: 33.9%; growth at 10 µM [28]: 29%; growth at 10 µM [29]: 52.4%; growth at 10 µM [30]: 55.1%; growth at 10 µM [31]: 22.1%; growth at 10 µM [32]: 65.2%
CCOc1ccc(-n2nc(C(=O)Nc3ccccc3OC)nc2-c2cc(OC)c(OC)c(OC)c2)cc1 | 76.5% | 69.2% | 83.8% | 92.8% | 94% | 83.4% | 92.2% | 90.3% | 80.8% | 74% | 99.3% | 86.5% | 81.9% | 50.2% | 82.4% | 97.8% | 85.3% | 76.3% | 96.2% | 65.7% | growth at 10 µM [22]: 72.7%; growth at 10 µM [23]: 88.8%; growth at 10 µM [24]: 82.3%; growth at 10 µM [25]: 73.2%; growth at 10 µM [27]: 77.6%; growth at 10 µM [28]: 86.8%; growth at 10 µM [29]: 77.4%; growth at 10 µM [30]: 81.5%; growth at 10 µM [31]: 77.4%; growth at 10 µM [32]: 95.6%
